ChEMBL document CHEMBL3244290, “N-Alkyl derivatives of (+/-)-alpha-methyldopamine” (J Med Chem, 1979)
Active and inactive are the calls of the source. No cut-off for these calls is given here.

Experiments:
Felis catus [1] = organism: Felis catus; assay: Inhibition of field stimulation-induced positive chronotrophic response in cat atria; assay type: functional; conditions: Cardiac atrium
Rattus norvegicus [2] = assay: Induction of rotation in rat with unilateral denervation of caudate nucleus at 4 mg/kg, sc; assay type: functional, organism-based; design: dose 4 mg/kg
Method in brief: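 Rats given a unilateral 6-hydroxydopamine injection into the substantia nigra. Compounds dosed subcutaneously and the rotations they induced were counted. Apomorphine served as the reference.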

Rattus norvegicus [3] = organism: Rattus norvegicus; assay: Toxicity in Sprague-Dawley rat assessed as gnawing up to 50 ug injection into nucleus accumbens; assay type: organism-based; conditions: in vivo, other
Method in brief: (§1)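 Male Sprague-Dawley rats (250 ± 25 g) with stereotaxic guide cannulae aimed at the nucleus accumbens. Tested 10–14 days after surgery with a bilateral 1 μL infusion over 60 s; each rat used once and placement checked histologically. Locomotion counted by photocell cage. Stereotypy scored, where 3–4 = biting, gnawing or licking. Pretreatments given ip: α-methyl-p-tyrosine 250 mg/kg 6 h before, or haloperidol 0.1, propranolol 5 or aceperone 2.5 mg/kg 30 min before.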

Canis familiaris [4] = assay: Increase in blood pressure in dog at 0.5 mg/kg, iv by cardiotachometer; assay type: functional, Canis lupus familiaris
Method in brief: (§2)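 Anaesthetised dog (barbital 200 mg/kg). Compounds given intravenously, highest dose tested 1.0 mg/kg. Blood pressure recorded from the right femoral artery and heart rate by cardiometer. Resting heart rate, blood pressure and positive chronotropic responses were assessed after dosing. Doses calculated as free base.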

Canis lupus familiaris = organism: Canis lupus familiaris; assay: Inhibition of electric stimulated dog right cardioaccelerator nerve; assay type: functional
Method in brief: (§3)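 Dog cardioaccelerator nerve preparation under barbital (200 mg/kg) anaesthesia. Compounds given intravenously up to 1.0 mg/kg. Positive chronotropic responses read by cardiometer, with blood pressure taken from the right femoral artery.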

Rattus norvegicus [5] = organism: Rattus norvegicus; assay: Toxicity in Sprague-Dawley rat assessed as locomotor hyperactivity treated bilateral injection into nucleus accumbens at 50 ug; assay type: organism-based; conditions: in vivo, other; method in brief: as §1
Canis familiaris [6] = assay: Inhibition of apomorphine-induced emesis in dog at 2 mg/kg, sc; assay type: functional, organism-based; design: dose 2 mg/kg; conditions: Canis lupus familiaris
Method in brief: (§4)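 Unanaesthetised dogs. For emesis, compound given sc and dogs watched 45 min for an emetic response. For antagonism, compound given sc and apomorphine 100 μg/kg 15 min later.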

Canis familiaris [7] = assay: Increase in resting heart rate in dog at 0.5 mg/kg, iv by cardiotachometer; assay type: functional, organism-based; design: dose 0.5 mg/kg; conditions: Canis lupus familiaris; method in brief: as §2
Canis familiaris [8] = assay: Toxicity in dog assessed as emesis at 2 mg/kg, sc; assay type: organism-based, Canis lupus familiaris; design: dose 2 mg/kg, route subcutaneous; conditions: in vivo; method in brief: as §4
Rattus norvegicus [9] = organism: Rattus norvegicus; assay: Toxicity in Sprague-Dawley rat assessed as biting up to 50 ug injection into nucleus accumbens; assay type: organism-based; conditions: in vivo, other; method in brief: as §1
Felis catus [10] = organism: Felis catus; assay: Inhibition of field stimulation-induced positive ionotrophic response in cat atria; assay type: functional; conditions: Cardiac atrium
Rattus norvegicus [11] = organism: Rattus norvegicus; assay: Toxicity in Sprague-Dawley rat assessed as licking up to 50 ug injection into nucleus accumbens; assay type: organism-based; conditions: in vivo, other; method in brief: as §1
[12] = Toxicity in pigeon assessed as pecking; conditions: columbidae
Method in brief: (§5)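 Pigeons. Compounds given intramuscularly at up to 4 mg/kg to test induction of pecking. Antagonism of pecking induced by apomorphine (1.62 μM/kg) was also tested, and ED50 values were estimated.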

Columbidae = assay: Inhibition of apomorphine-induced pecking in pigeon; assay type: functional; method in brief: as §5
Canis familiaris [13] = assay: Increase in ionotrophic response in iv dosed dog following field stimulation assessed as minimum effective dose by cardiotachometer; assay type: functional, Canis lupus familiaris; design: unit not given here; method in brief: as §3
Canis familiaris [14] = assay: Increase in ionotrophic response in dog following field stimulation at 1 mg/kg, iv by cardiotachometer; assay type: functional, organism-based; design: dose 1 mg/kg; conditions: Canis lupus familiaris; method in brief: as §3
Canis familiaris [15] = assay: Increase in heart rate in dog at 1 mg/kg, iv by cardiotachometer; assay type: functional, organism-based; design: dose 1 mg/kg; conditions: Canis lupus familiaris; method in brief: as §2
Mus musculus [16] = assay: Toxicity in albino B.K.W mouse assessed as stereotyped behaviour at 20 to 80 mg/kg, sc; assay type: organism-based; design: dose 20-80 mg/kg, route subcutaneous; conditions: in vivo
Method in brief: (§6)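 Mice dosed subcutaneously at 20, 40 and 80 mg/kg in 1 mL/kg, doses as free base. Climbing scored as all four paws on the wire, giving a climbing index (% time over 30 min after the first climb) and the maximum time of a single climb. Circling was tested in mice with a unilateral caudate-putamen electrolesion, pre-selected for circling of 7 or more revolutions/2 min in response to apomorphine. Stereotypy was also recorded.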

Mus musculus [17] = assay: Toxicity in albino B.K.W mouse assessed as circling behaviour at 20 to 80 mg/kg, sc; assay type: organism-based; design: dose 20-80 mg/kg, route subcutaneous; conditions: in vivo; method in brief: as §6
Mus musculus [18] = assay: Toxicity in albino B.K.W mouse assessed as climbing behaviour at 20 to 80 mg/kg, sc; assay type: organism-based; design: dose 20-80 mg/kg, route subcutaneous; conditions: in vivo; method in brief: as §6
Canis familiaris [19] = assay: Increase in blood pressure in dog at 30 ug/kg, iv by cardiotachometer; assay type: functional, Canis lupus familiaris; method in brief: as §2
Canis familiaris [20] = assay: Increase in heart rate in dog assessed as beats at 30 ug/kg, iv by cardiotachometer; assay type: functional, Canis lupus familiaris; method in brief: as §2

| Compound | inhibition (Felis catus [1]) | Activity (Rattus norvegicus [2]) | Activity (Rattus norvegicus [3]) | Activity (Canis familiaris [4]) | inhibition (Canis lupus familiaris) | Activity (Rattus norvegicus [5]) | Activity (Canis familiaris [6]) | Activity (Canis familiaris [7]) | Activity (Canis familiaris [8]) | Activity (Rattus norvegicus [9]) | inhibition (Felis catus [10]) | Activity (Rattus norvegicus [11]) | Activity [12] | inhibition (Columbidae) | MED (Canis familiaris [13]) | Activity (Canis familiaris [14]) | Activity (Canis familiaris [15]) | also measured |
| --- | --- | --- | --- | --- | --- | --- | --- | --- | --- | --- | --- | --- | --- | --- | --- | --- | --- | --- |
| COc1ccc(CC(C)N)cc1OC.Cl (racemic) | inactive | inactive | Non-toxic | <=10 mmHg | inactive | Non-toxic | inactive | inactive | Non-toxic | Non-toxic | inactive | Non-toxic | Non-toxic |  |  |  |  |  |
| CNC(C)Cc1ccc(OC)c(OC)c1.Cl (racemic) | inactive | inactive |  | <=10 mmHg | inactive |  | inactive | inactive | Non-toxic |  | inactive |  | Non-toxic |  |  |  |  |  |
| COc1ccc(CC(C)N(C)C)cc1OC.Cl (racemic) | inactive | inactive |  | <=10 mmHg | inactive |  | inactive | inactive | Non-toxic |  | inactive |  | Non-toxic | Active |  |  |  |  |
| CCN(CC)C(C)Cc1ccc(OC)c(OC)c1.Cl (racemic) | inactive | inactive |  | <=10 mmHg | inactive |  | inactive | inactive | Non-toxic |  | inactive |  | Non-toxic | Active | 20 | Active | Active |  |
| CCCN(CCC)C(C)Cc1ccc(OC)c(OC)c1.Cl (racemic) | inactive |  |  | <=10 mmHg | inactive |  | inactive | inactive | Non-toxic |  | inactive |  | Non-toxic | Active |  |  |  |  |
| CCCCN(CCCC)C(C)Cc1ccc(OC)c(OC)c1.Cl (racemic) | inactive |  |  | <=10 mmHg | inactive |  | inactive | inactive | Non-toxic |  | inactive |  | Non-toxic |  |  |  |  |  |
| CCCNC(C)Cc1ccc(OC)c(OC)c1.Cl (racemic) | inactive | inactive | Non-toxic | <=10 mmHg | inactive | Non-toxic | inactive | inactive | Non-toxic | Non-toxic | inactive | Non-toxic | Non-toxic |  | 20 | Active | Active |  |
| CCCCNC(C)Cc1ccc(OC)c(OC)c1.Cl (racemic) | inactive |  |  | <=10 mmHg | inactive |  | inactive | inactive | Non-toxic |  | inactive |  | Non-toxic |  | 20 | Active | Active |  |
| CCNC(C)Cc1ccc(OC)c(OC)c1.Cl (racemic) | inactive |  |  | <=10 mmHg | inactive |  | inactive | inactive | Non-toxic |  | inactive |  | Non-toxic |  |  |  |  |  |
| COc1ccc(CC(C)NC(C)C)cc1OC.Cl (racemic) | inactive | inactive |  | <=10 mmHg | inactive |  | inactive | inactive | Non-toxic |  | inactive |  | Non-toxic |  |  |  |  |  |
| COc1ccc(CC(C)N(C)C(C)C)cc1OC.Cl (racemic) | inactive |  |  | <=10 mmHg | inactive |  | inactive | inactive | Non-toxic |  | inactive |  | Non-toxic | Active | 20 | Active | Active |  |
| Br.CC(C)NC(C)Cc1ccc(O)c(O)c1 (racemic) | inactive |  | Non-toxic |  | inactive | Non-toxic | inactive |  | Non-toxic | Non-toxic | inactive | Non-toxic | Non-toxic |  |  |  |  | Activity (Mus musculus [16]): Non-toxic; Activity (Mus musculus [17]): Non-toxic; Activity (Mus musculus [18]): Non-toxic; Activity (Canis familiaris [19]): 40%; Activity (Canis familiaris [20]): 23 bpm |
| Br.CC(C)N(C)C(C)Cc1ccc(O)c(O)c1 (racemic) | inactive |  | Non-toxic | <=10 mmHg | inactive | Non-toxic | inactive | inactive | Non-toxic | Non-toxic | inactive | Non-toxic | Non-toxic | Active | 20 | Active | Active | Activity (Mus musculus [16]): Non-toxic; Activity (Mus musculus [17]): Non-toxic; Activity (Mus musculus [18]): Non-toxic |
| Br.CCCCNC(C)Cc1ccc(O)c(O)c1 (racemic) | inactive |  | Non-toxic | <=10 mmHg | inactive | Non-toxic | inactive | inactive | Non-toxic | Non-toxic | inactive | Non-toxic | Non-toxic |  |  |  |  | Activity (Mus musculus [16]): Non-toxic; Activity (Mus musculus [17]): Non-toxic; Activity (Mus musculus [18]): Non-toxic |
| Br.CCCCN(CCCC)C(C)Cc1ccc(O)c(O)c1 (racemic) | inactive |  | Non-toxic |  | inactive | Non-toxic | inactive |  | Non-toxic | Non-toxic | inactive | Non-toxic | Non-toxic |  |  |  |  | Activity (Mus musculus [16]): Non-toxic; Activity (Mus musculus [17]): Non-toxic; Activity (Mus musculus [18]): Non-toxic |
